# Results taken from ChEMBL document CHEMBL1131143, “Predictive models for GABAA/benzodiazepine receptor subtypes: studies of quantitative structure-activity relationships for imidazobenzodiazepines at five recombinant GABAA/benzodiazepine receptor subtypes [alphaxbeta3gamma2 (x = 1-3, 5, and 6)] via comparative molecular field analysis” (J Med Chem, 1998).
# Key:
# Assay type in all cases: protein-complex assay
# [1] = target: T1, GABA-A receptor; alpha-5/beta-3/gamma-2 (Homo sapiens, UniProt P18507+P28472+P31644); experiment: Binding affinity for Gamma-aminobutyric acid A receptor alpha-5-beta-3-gamma-2
# T1 sequence (P18507 whole entry): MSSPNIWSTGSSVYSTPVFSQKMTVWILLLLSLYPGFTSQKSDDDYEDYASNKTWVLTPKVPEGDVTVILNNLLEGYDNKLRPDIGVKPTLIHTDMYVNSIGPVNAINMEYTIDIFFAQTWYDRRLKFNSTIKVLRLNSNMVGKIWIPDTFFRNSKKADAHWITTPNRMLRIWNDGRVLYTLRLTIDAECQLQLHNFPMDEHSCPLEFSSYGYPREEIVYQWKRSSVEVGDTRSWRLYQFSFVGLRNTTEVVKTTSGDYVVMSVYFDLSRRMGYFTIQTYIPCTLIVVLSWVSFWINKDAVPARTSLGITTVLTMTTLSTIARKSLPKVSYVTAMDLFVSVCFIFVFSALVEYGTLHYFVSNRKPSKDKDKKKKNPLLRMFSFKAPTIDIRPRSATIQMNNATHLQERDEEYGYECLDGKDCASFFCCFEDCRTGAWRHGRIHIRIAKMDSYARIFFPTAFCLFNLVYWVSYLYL
# T1 sequence (P28472 whole entry): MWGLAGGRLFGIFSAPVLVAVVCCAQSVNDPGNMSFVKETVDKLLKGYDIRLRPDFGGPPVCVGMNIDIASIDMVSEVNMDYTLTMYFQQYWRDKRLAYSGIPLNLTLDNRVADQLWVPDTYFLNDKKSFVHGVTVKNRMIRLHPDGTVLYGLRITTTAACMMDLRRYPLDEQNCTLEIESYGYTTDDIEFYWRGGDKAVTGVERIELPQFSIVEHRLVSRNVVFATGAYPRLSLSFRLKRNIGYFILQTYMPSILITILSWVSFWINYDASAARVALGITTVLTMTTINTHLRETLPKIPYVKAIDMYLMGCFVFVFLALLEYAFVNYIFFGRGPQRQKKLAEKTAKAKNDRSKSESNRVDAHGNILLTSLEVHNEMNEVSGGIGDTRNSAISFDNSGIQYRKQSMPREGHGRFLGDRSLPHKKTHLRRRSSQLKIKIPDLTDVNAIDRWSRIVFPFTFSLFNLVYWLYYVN
# T1 sequence (P31644 whole entry): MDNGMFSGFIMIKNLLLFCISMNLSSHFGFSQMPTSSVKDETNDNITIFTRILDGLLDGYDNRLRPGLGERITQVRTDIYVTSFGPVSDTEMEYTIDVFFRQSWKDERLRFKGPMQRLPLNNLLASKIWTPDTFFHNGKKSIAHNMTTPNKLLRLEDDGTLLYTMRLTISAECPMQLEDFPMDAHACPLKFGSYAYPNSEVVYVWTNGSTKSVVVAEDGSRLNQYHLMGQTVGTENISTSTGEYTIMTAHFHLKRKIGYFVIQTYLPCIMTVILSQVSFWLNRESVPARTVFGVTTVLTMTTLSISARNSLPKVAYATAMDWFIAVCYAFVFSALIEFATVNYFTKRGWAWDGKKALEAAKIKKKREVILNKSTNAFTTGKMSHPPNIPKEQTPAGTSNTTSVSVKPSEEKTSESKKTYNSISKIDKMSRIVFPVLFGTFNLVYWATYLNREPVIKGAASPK
# [2] = target: T2, GABA-A receptor; alpha-2/beta-3/gamma-2 (Homo sapiens, UniProt P18507+P28472+P47869); experiment: Binding affinity tested against alpha-2-beta-3-gamma-2 GABAA/BzR receptor subtype.
# T2 sequence (P18507 whole entry): T1 sequence (P18507 whole entry)
# T2 sequence (P28472 whole entry): T1 sequence (P28472 whole entry)
# T2 sequence (P47869 whole entry): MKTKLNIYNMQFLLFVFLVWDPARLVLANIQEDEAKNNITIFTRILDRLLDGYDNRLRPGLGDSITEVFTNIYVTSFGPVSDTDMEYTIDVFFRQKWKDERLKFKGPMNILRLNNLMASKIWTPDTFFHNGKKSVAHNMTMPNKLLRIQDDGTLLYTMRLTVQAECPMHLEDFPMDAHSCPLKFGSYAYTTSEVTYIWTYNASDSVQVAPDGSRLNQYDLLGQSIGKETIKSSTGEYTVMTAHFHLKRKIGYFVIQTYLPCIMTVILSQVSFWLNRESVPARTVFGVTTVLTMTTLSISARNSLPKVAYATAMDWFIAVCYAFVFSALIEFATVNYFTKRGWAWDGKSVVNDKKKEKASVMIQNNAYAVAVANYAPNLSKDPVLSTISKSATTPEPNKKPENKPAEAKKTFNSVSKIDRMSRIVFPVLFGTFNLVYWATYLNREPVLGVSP
# [3] = target: GABA-A receptor; alpha-6/beta-3/gamma-2 (Homo sapiens, UniProt P18507+P28472+Q16445); experiment: Binding affinity against Gamma-aminobutyric acid A receptor alpha-6-beta-3-gamma-2
# Chain of GABA-A receptor; alpha-6/beta-3/gamma-2 (Q16445 whole entry, one chain of several): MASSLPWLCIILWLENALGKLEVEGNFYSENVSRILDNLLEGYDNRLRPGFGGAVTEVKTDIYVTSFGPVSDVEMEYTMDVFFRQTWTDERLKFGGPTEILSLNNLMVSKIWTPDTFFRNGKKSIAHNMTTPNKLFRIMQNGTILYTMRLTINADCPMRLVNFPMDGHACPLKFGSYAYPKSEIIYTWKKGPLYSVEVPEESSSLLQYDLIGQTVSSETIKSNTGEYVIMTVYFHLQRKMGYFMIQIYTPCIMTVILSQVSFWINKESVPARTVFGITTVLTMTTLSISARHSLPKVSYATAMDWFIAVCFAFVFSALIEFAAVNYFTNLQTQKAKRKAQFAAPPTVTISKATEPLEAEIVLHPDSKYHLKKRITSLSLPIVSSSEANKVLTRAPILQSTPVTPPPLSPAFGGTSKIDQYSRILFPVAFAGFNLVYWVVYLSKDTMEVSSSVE
# How it was run: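 Cells scraped into PBS, spun at 3000g, resuspended in 10 mM KH₂PO₄/100 mM KCl pH 7.4. Nonspecific binding with 10⁻⁵ M diazepam; 1 h to equilibrium at 4 °C; filtration, ice-cold buffer wash, scintillation counting.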
# [4] = target: T3, GABA-A receptor; alpha-3/beta-3/gamma-2 (Homo sapiens, UniProt P18507+P28472+P34903); experiment: Binding affinity against alpha-3-beta-3-gamma-2 GABAA/BzR receptor subtype.
# T3 sequence (P18507 whole entry): T1 sequence (P18507 whole entry)
# T3 sequence (P28472 whole entry): T1 sequence (P28472 whole entry)
# T3 sequence (P34903 whole entry): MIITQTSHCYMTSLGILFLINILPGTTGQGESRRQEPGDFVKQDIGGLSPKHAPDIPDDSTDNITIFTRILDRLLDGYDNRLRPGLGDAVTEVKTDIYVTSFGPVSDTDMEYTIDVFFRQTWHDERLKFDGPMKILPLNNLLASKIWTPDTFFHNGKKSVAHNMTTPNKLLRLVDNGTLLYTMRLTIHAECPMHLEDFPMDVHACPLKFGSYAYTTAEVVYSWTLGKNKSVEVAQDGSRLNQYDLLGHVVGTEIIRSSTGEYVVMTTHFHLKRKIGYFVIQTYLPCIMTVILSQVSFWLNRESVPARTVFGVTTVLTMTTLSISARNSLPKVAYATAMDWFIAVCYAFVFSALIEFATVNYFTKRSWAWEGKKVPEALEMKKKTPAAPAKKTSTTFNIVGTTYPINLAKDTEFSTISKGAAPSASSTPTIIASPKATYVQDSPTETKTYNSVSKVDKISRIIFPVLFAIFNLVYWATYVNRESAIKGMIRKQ
# [5] = target: GABA-A receptor; alpha-1/beta-3/gamma-2 (Homo sapiens) (UniProt P14867+P18507+P28472); experiment: It is the ratio of Ki value for alpha-1-beta-3-gamma-2 to that of alpha-5-beta-3-gamma-2
# [6] = target: T4, GABA-A receptor; alpha-1/beta-3/gamma-2 (Homo sapiens, UniProt P14867+P18507+P28472); experiment: Binding affinity against alpha-1-beta-3-gamma-2 GABAA/BzR receptor subtype.
# T4 sequence (P14867 whole entry): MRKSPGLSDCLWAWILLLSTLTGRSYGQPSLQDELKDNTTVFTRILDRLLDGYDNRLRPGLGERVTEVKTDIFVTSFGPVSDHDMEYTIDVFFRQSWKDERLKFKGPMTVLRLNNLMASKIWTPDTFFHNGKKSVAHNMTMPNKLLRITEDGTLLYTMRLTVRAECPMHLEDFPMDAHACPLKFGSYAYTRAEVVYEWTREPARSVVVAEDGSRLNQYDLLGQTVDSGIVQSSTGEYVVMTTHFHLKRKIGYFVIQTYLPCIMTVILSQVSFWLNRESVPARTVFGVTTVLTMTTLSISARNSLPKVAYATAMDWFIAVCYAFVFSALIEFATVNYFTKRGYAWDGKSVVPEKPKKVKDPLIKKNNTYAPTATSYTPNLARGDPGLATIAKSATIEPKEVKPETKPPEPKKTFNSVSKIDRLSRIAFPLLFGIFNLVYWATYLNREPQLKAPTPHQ
# T4 sequence (P18507 whole entry): T1 sequence (P18507 whole entry)
# T4 sequence (P28472 whole entry): T1 sequence (P28472 whole entry)
smiles,measurement,setting,value
C#Cc1ccc2c(c1)C(=O)N1CC[C@H]1c1c(-c3nc(CC)no3)ncn1-2,Ki,[1],12.7 nM
same,Ki,[2],150 nM
same,Ki,[3],361 nM
same,Ki,[4],184 nM
same,Ratio,[5],17
same,Ki,[6],220 nM
CCCCCc1ncn2c1CN(C)C(=O)c1cc(Cl)ccc1-2,Ki,[1],369 nM
same,Ki,[2],2900 nM
same,Ki,[3],960 nM
same,Ki,[4],2910 nM
same,Ratio,[5],5.6
same,Ki,[6],2050 nM
C#Cc1ccc2c(c1)C(=O)N(C)Cc1c(C(=O)OC(C)(C)C)ncn1-2,Ki,[1],0.4 nM
same,Ki,[2],26.3 nM
same,Ki,[3],5.1 nM
same,Ki,[4],18.7 nM
same,Ratio,[5],67.3
same,Ki,[6],26.9 nM
C#Cc1ccc2c(c1)C(=O)N1CCC[C@H]1c1c(C(=O)OCC)ncn1-2,Ki,[1],1.3 nM
same,Ki,[2],44 nM
same,Ki,[3],126 nM
same,Ki,[4],27 nM
same,Ratio,[5],45
same,Ki,[6],59 nM
CCOC(=O)c1ncn2c1[C@@H]1CCN1C(=O)c1cc(Br)ccc1-2,Ki,[1],0.3 nM
same,Ki,[2],13 nM
same,Ki,[3],31 nM
same,Ki,[4],6.7 nM
same,Ratio,[5],56
same,Ki,[6],17 nM
C#Cc1ccc2c(c1)C(=O)N(C)Cc1c(C(=O)OCC)ncn1-2,Ki,[1],0.49 nM
same,Ki,[2],21.4 nM
same,Ki,[3],28.8 nM
same,Ki,[4],25.8 nM
same,Ratio,[5],58
same,Ki,[6],28.4 nM
CN1Cc2c(C(=O)OC(C)(C)C)ncn2-c2ccc(C#C[Si](C)(C)C)cc2C1=O,Ki,[1],2.61 nM
same,Ki,[2],143 nM
same,Ki,[3],58.6 nM
same,Ki,[4],255 nM
same,Ratio,[5],75.5
same,Ki,[6],197 nM
CN1Cc2c(C(=O)OC(C)(C)C)ncn2-c2ccc(Cl)cc2C1=O,Ki,[1],0.65 nM
same,Ki,[2],21.6 nM
same,Ki,[3],4 nM
same,Ki,[4],29.1 nM
same,Ratio,[5],26.6
same,Ki,[6],17.3 nM
CCOC(=O)c1ncn2c1CN(C)C(=O)c1cc(OCC)ccc1-2,Ki,[1],1.07 nM
same,Ki,[2],36 nM
same,Ki,[3],51.5 nM
same,Ki,[4],16.9 nM
same,Ratio,[5],12.4
same,Ki,[6],11.2 nM
COCc1ncn2c1CN(C)C(=O)c1cc(Cl)ccc1-2,Ki,[1],38.8 nM
same,Ki,[2],> 300 nM
same,Ki,[3],> 300 nM
same,Ki,[4],> 300 nM
same,Ratio,[5],> 7.7
same,Ki,[6],> 300 nM
CCCCC(=O)c1ncn2c1CN(C)C(=O)c1cc(Cl)ccc1-2,Ki,[1],166 nM
same,Ki,[2],2860 nM
same,Ki,[3],2930 nM
same,Ki,[4],2740 nM
same,Ratio,[5],9.6
same,Ki,[6],1580 nM
CC(C)N(Cc1ncn2c1CN(C)C(=O)c1cc(Cl)ccc1-2)C(C)C,Ki,[1],1350 nM
same,Ki,[2],12600 nM
same,Ki,[3],8600 nM
same,Ki,[4],6270 nM
same,Ratio,[5],3.2
same,Ki,[6],4200 nM
